GASC1 inh: inhibitors of GASC-1 (KDM4C) histone demethylase, primary screen, biochemical, single concentration HTS | Lysine-specific demethylase 4C (Homo sapiens), Q9H3R0 | GST-KDM4C 2-372, H3K9me3 peptide, LANCE TR-FRET | inhibition, % at 12.5 µM | hit rate 0.15% among 96,000 | AID 720574, 2013;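 active = mean replicate inhibition above about 25%, with at least 55% of replicates also reaching it, limit read from the data, passing the limit was not always enough; inconclusive = only one of those two conditions met; inactive = neither condition met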
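Compound: one test concentration per compound; Material: GST-GASC-1 enzyme fragment 2-372; Amount: GASC-1 enzyme at 10 nM final in reaction; Also added: H3K9me3 peptide substrate, Fe(II), 2-oxoglutarate; Technique: LANCE TR-FRET; Times: 30 min demethylation and 1 h detection at room temperature.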
T cruzi growth-1: T. cruzi intracellular proliferation inhibitors, primary screen, cell-based, beta-gal Tulahuen parasites, NIH3T3 host, luminescence. T. cruzi beta-gal in NIH3T3, GalScreen luminescence, 90 h. inhibition, % at 8.34 µM. hit rate 5.9% among 77,000;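 active = mean inhibition above about 93%, with at least 55% of replicates each passing it, limit read from the data, passing the limit was not always enough; inconclusive = only one of those two conditions holds; inactive = neither condition holds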
IDH1 mut inh: inhibitors of IDH1 R132H reductase, primary screen, biochemical, plate reader, single point | inhibition, % at 10 µM | Isocitrate dehydrogenase [NADP] cytoplasmic (Homo sapiens), O75874 | diaphorase/resazurin fluorescence, 60 min | hit rate 0.18% among 70,000; in the data active = inhibition above about 34%; inconclusive = no clear call, values can overlap the other calls; inactive = below about 11%;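 note: 0% = DMSO and 100% = no enzyme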
Target sequence (O75874 whole entry R132H): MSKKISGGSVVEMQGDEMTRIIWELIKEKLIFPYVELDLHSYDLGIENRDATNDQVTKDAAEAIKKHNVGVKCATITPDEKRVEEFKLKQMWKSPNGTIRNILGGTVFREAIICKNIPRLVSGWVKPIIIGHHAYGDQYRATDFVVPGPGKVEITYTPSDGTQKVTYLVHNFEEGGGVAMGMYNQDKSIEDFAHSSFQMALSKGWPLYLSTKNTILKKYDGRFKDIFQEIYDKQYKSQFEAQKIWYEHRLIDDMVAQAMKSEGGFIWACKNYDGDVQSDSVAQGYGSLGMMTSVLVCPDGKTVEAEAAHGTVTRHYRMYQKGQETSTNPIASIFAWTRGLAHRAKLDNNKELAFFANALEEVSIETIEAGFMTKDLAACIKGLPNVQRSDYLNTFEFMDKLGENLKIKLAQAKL
Pf Dd2 growth: P. falciparum Dd2 growth inhibitors, primary screen, SYBR Green fluorescence, single dose replicates | 72 h; active compounds read low | activity change, % at 10 µM | hit rate 2.3% among 94,000 | AID 1159554, 2015; in the data active = activity change below about -80%; inconclusive = no clear call, values can overlap the other calls
T cruzi growth-2: T. cruzi intracellular proliferation inhibitors, confirmation, cell-based, NIH3T3 host, beta-gal parasite, luminescence, cherry-pick; shares compounds with T cruzi growth-1; T. cruzi beta-gal in NIH3T3, GalScreen luminescence, 90 h; inhibition, % at 8.35 µM; hit rate 72% among 5,600; AID 651739, 2012;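 active = mean replicate inhibition above about 95% and at least 55% of replicates individually reaching it, limit read from the data; inconclusive = only one of the two criteria is met; inactive = neither criterion is met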
T cruzi growth-3: inhibitors of intracellular T. cruzi replication, confirmation, NIH3T3 host cells, beta-gal parasites, cherry-pick, set 2. AID 651740, 2012. inhibition, % at 2.09 µM. hit rate 21% among 5,600. shares compounds with T cruzi growth-1. T. cruzi beta-gal in NIH3T3, GalScreen luminescence, 90 h;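 active = mean inhibition above about 95%, with at least 55% of replicates also reaching it, limit read from the data; inconclusive = meets just one of the two conditions; inactive = meets neither condition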;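 note: plate controls were neutral control median for no effect and positive control median for full effect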
NIH3T3 tox: cytotoxicity in mouse NIH/3T3 fibroblasts, confirmation, cytotoxicity control for T. cruzi proliferation inhibitor project, cell-based, cherry-pick, single point. shares compounds with T cruzi growth-1. NIH/3T3 viability, CellTiter-Glo ATP luminescence, 90 h. cytotoxicity (signal decrease), % at 8.35 µM. hit rate 14% among 5,600;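 active = mean signal decrease across replicates above about 35% based on untreated-well scatter, with enough replicates individually passing, limit read from the data; inconclusive = no rule stated though some were filed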;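 note: 0% = median of neutral control wells and 100% = median of positive control wells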
NIH3T3 tox 2: NIH/3T3 fibroblast cytotoxicity, confirmation, cytotoxicity control, cell-based, cherry-pick, single point, set 2 | AID 651744, 2012 | hit rate 56% among 5,600 | NIH/3T3 viability, CellTiter-Glo ATP luminescence, 90 h | inhibition, % at 24.9 µM | shares compounds with T cruzi growth-1;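 active = mean loss of cell viability signal at or above a set limit, and enough replicates individually reaching it; inconclusive = meets only the mean limit or only the replicate share; inactive = meets neither condition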;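 note: 0% = median of neutral control wells and 100% = median of positive control wells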
Starred values were filed as active, the others as inactive; ? = inconclusive; / = not tested or not shown. The list is not random: actives were taken first. Their share in the collection is about 5.8%.

SMILES | GASC1 inh | T cruzi growth-1 | IDH1 mut inh | Pf Dd2 growth | T cruzi growth-2 | T cruzi growth-3 | NIH3T3 tox | NIH3T3 tox 2
CCCC#Cc1ccc2c(c1)O[C@H](CN(C)C(=O)C1CCC1)[C@H](C)CN([C@H](C)CO)S2(=O)=O | 0 | ? | / | -27 | ? | 62 | 29 | 57*
COc1ccc(S(=O)(=O)N(C)C[C@@H]2OCCCC[C@@H](C)Oc3ccc(NS(=O)(=O)c4ccc(F)cc4)cc3C(=O)N([C@H](C)CO)C[C@@H]2C)cc1 | -1 | 53 | / | -25 | / | / | / | /
COc1ccc(NC(=O)Nc2ccc3c(c2)C(=O)N([C@@H](C)CO)C[C@@H](C)[C@H](CN(C)C(=O)Nc2ccc(C(F)(F)F)cc2)OCCCC[C@@H](C)O3)cc1 | 17 | 114* | 0 | 4 | 109* | 109* | -14 | 6
N#C[C@H]1[C@H](c2ccc(C#CCC3CCCC3)cc2)[C@@H](CO)N1C(=O)c1ccccn1 | -2 | 97* | / | -39 | 95* | 111* | 21 | 104*
COc1ccc2c3c([nH]c2c1)[C@H](CO)N(Cc1ccncc1)CC31CCN(CC2CCOCC2)CC1 | 11 | / | / | -52 | / | / | / | /
CS(=O)(=O)Nc1ccc2c(c1)[C@H]1C[C@H](CC(=O)NCc3ccncc3)O[C@@H](CO)[C@H]1O2 | -1 | 102* | 0 | 12 | 1 | 12 | 1 | 4
COc1ccc2c3c(n(C)c2c1)[C@H](CO)N(CC1CCCC1)CC31CCN(C(=O)Nc2ccccc2)CC1 | -3 | / | / | -66 | / | / | / | /
CC(C)CC#Cc1ccc2c(c1)O[C@@H](CN(C)C(=O)Cc1ccncc1)[C@H](C)CN([C@@H](C)CO)S2(=O)=O | 3 | 100* | 13 | -82* | 99* | 25 | 15 | 23
C[C@H](CO)N1C[C@H](C)[C@@H](CN(C)Cc2ccc(Oc3ccccc3)cc2)Oc2ccc(NC(=O)c3ccncc3)cc2CC1=O | -1 | 97* | 5 | -21 | 111* | 40 | 12 | 106*
O=C(Nc1ccccc1)N1CCCCN2[C@H](C1)[C@H](c1ccc(-c3ccccc3)cc1)[C@@H]2CO | 0 | 128* | / | -69 | 103* | 43 | 12 | 9
O=C(C[C@@H]1CC[C@@H]2[C@H](COC[C@@H](O)CN2C(=O)Nc2ccc(Cl)cc2)O1)NCCc1ccncc1 | 0 | 119* | / | 19 | 94 | 80 | -14 | -8
COc1ccc(S(=O)(=O)N[C@@H]2C=C[C@H](CC(=O)N3CCC(Cc4ccccc4)CC3)O[C@@H]2CO)cc1 | 0 | ? | 0 | -13 | 25 | 11 | 11 | 32*
C/C=C/c1ccc2c(c1)O[C@@H](CN(C)C(=O)COC)[C@@H](C)CN([C@@H](C)CO)S2(=O)=O | 0 | / | 0 | 7 | / | / | / | /
C[C@H]1CN([C@@H](C)CO)S(=O)(=O)c2ccc(C#CC3CC3)cc2O[C@@H]1CN(C)C(=O)C1CCCCC1 | 1 | 111* | / | -36 | 106* | 92 | 11 | 45*
CCN1[C@H](C(=O)N(C)C)[C@@H](CO)[C@@H]2Cn3c(ccc(-c4cccc(C(=O)N(C)C)c4)c3=O)[C@@H]21 | 0 | 100* | / | / | 51 | 18 | 8 | -6
C[C@H]1CN([C@@H](C)CO)C(=O)Cc2cc(NC(=O)c3ccncc3)ccc2O[C@@H]1CN(C)Cc1ccc(-c2ccccc2)cc1 | 0 | 81 | 1 | -36 | / | / | / | /
Cc1ccc(S(=O)(=O)N(C)C[C@H]2Oc3cc(C#Cc4ccncc4)ccc3S(=O)(=O)N([C@H](C)CO)C[C@H]2C)cc1 | -16 | 78 | 1 | -77 | / | / | / | /

Bioassay records (PubChem BioAssay)
